In ChEMBL document CHEMBL4513216, “Probing the Open Global Health Chemical Diversity Library for Multistage-Active Starting Points for Next-Generation Antimalarials” (ACS Infect Dis, 2020):

Assay: Toxicity liver stage against HepG2, at 10uM
Type: cell-based
Set-up: test concentration 10 uM, cell line HepG2-A16-CD81EGFP
Details: human, HepG2-A16-CD81EGFP cells; read-out: INHIBITION
Summary of the method: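 Uninfected HepG2-A16-CD81EGFP cells, 3 × 10^3 per well, 1536-well, plated on prespotted compound at 10 μM final, parasite-free screening media added to match infected plates; puromycin 10 μM positive, DMSO 0.5% negative; run in parallel with 48 h PbLuc assay at 37 °C, 5% CO2; viability by CellTiter-Glo luminescence, normalized to controls.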

Row | Compound | cytotoxicity at 10 µM
1 | COc1ccc(-c2cn3c(n2)CO[C@@H](CNCc2ccccn2)C3)cc1 | -11.8%
2 | Cc1cc(=O)n2nc(-c3cccs3)nc2n1CC(=O)NC(C)C | 12.7%
3 | COC(=O)c1cccc(C(=O)N2CCN(c3cc(Cl)ccc3C)CC2)n1 | 81.2%
4 | CCc1cnc2c(c1NCc1ccc(OC)cc1)c(=O)n(C)c(=O)n2C | 5.79%
5 | Cc1cnc2n(c1=O)CC(C(=O)NCc1ccccc1Cl)CS2 (centres undefined) | -1.74%
6 | CC(C)Nc1nc2c(c(NC3CC3)n1)CN(C(=O)c1ccnnc1)CC2 | -0.449%
7 | Cc1noc(C)c1CN1CC2(CCCCN2c2cncnc2)CC1=O (centres undefined) | 4.13%
8 | O=C1CSC(c2ccsc2)c2c(n(C3CCOCC3)[nH]c2=O)N1 (centres undefined) | 9.53%
9 | O=C(Nc1ccccc1)c1nn(C2CCS(=O)(=O)C2)c2c1CCCC2 (centres undefined) | -9.75%
10 | CCN1CCN(c2ncc3c(=O)n(Cc4ccco4)ccc3n2)CC1 | -15.9%
11 | CCn1cc(C(=O)NCc2csc(C3CC3)n2)c(C)n1 | 27.4%
12 | COCC(=O)NC[C@]1(O)CN(Cc2ccc3c(c2)OCCO3)C[C@H]1O | 1.88%
13 | CN1CCC(CCc2ccnc(NC(=O)c3ccccn3)c2)CC1 | -2.12%
14 | CC(C)Oc1cccc(CN2CCC(c3n[nH]c4ncccc34)CC2)c1 | -6.15%
15 | C[C@@]1(O)CCN(Cc2cc[nH]n2)C[C@H]1Oc1cccc(F)c1 | -6.86%
16 | O=C(c1ccccn1)N1CCC2(COc3ncccc3S(=O)(=O)N2)C1 (centres undefined) | 8.96%
17 | CC(C)CCN1CCC2(CNS(=O)(=O)c3cccnc3O2)C1 (centres undefined) | 4.1%
18 | Cc1noc(C)c1CNC1CCN(c2ccccc2OC(F)F)C1 (centres undefined) | 9.5%
19 | CC(C)(C)c1nccc(N2CCC(OCCN3CCCCC3)C2)n1 (centres undefined) | -53.7%
20 | CCN(CC)S(=O)(=O)CC(=O)N1CCc2ccc(F)cc21 | -4.73%
21 | COc1ccc(CNC(=O)Nc2ccc(S(=O)(=O)C(F)F)cc2)cc1 | 33.6%
22 | O=C(c1ccc(F)cc1)N(CCCO)S(=O)(=O)c1cccs1 | -6.24%
23 | CCc1ccc(C(=O)N2CCCC(c3nn[nH]n3)C2)cc1 (centres undefined) | 4.6%
24 | Cc1cc(CN(C)C(=O)Nc2ccccc2C)no1 | -8.75%
25 | c1csc(N2CCCN(c3ncnc4sccc34)CC2)n1 | 45.3%
26 | COc1cccc2c1N(CC(=O)Nc1ccc(Br)cn1)CCC2 | 36.5%
27 | CC(C)S(=O)(=O)CCN1CCc2c(ncn2C2CC2)C1 | -13.9%

Row | Compound | cytotoxicity at 10 µM
28 | COc1cc(C(C)NCc2ncccc2C)ccc1SC(F)F (centres undefined) | -8.47%
29 | Cc1ccc(CNCc2nnc3n2CC(C(F)(F)F)CC3)o1 (centres undefined) | 9.87%
30 | CSc1cc2c(cc1NC(=O)NCC1CCOC1)OCCO2 (centres undefined) | -4.54%
31 | CC(C)Sc1nnnn1C1CCCC1 | -8.61%
32 | CCCS(=O)(=O)N1CCC(NC(=O)c2cc3ccccc3s2)CC1 | 4.69%
33 | CCC(CNC(=O)c1cncc(Br)c1)N1CCc2ccccc2C1 (centres undefined) | 13.4%
34 | CCNS(=O)(=O)c1ccc(C)c(C(=O)N(C)Cc2ccccc2C)c1 | 0.997%
35 | CCN(C(=O)C1CCC1)C(c1cccnc1)c1ccc2c(c1)CCO2 (centres undefined) | -7.88%
36 | Cc1cnn(CC2CN(CC(=O)Nc3cccnc3)CCO2)c1 (centres undefined) | 8.1%
37 | OCC1CCCN1c1cc(NCCc2ccsc2)ncn1 (centres undefined) | 8.51%
38 | CCSC1(CNc2ncc(Br)cn2)CCOCC1 | -2.72%
39 | CNC(=O)c1cccc(CNC(C)c2ccc(F)cc2N(C)C)c1 (centres undefined) | 0.508%
40 | COc1ccc(NC(C)=O)cc1OCc1cccnc1 | -23.5%
41 | CSCC(CCO)NC(=O)c1cccc(F)c1Cl (centres undefined) | 11.7%
42 | Cc1ccc(CNCc2cccc3cn[nH]c23)c(OC2CCOC2)c1 (centres undefined) | 9.6%
43 | CC1CN(C)CCN1C(=O)c1cnn(-c2ccc(Cl)cc2)c1 (centres undefined) | -22.7%
44 | Clc1ccc(CN2CCc3c(ncn3C3CC3)C2)c2ncccc12 | 14%
45 | COCCC(=O)Nc1ccnn1-c1ccccc1 | -2.55%
46 | CCC(=O)Nc1cc(Br)cnc1OCC(F)(F)F | -1.24%
47 | Cc1cnc(CN(Cc2cccc(O)c2)CC2CC2)cn1 | 16.7%
48 | CN(C(=O)C(c1c(F)cccc1Cl)N(C)C)c1nccs1 (centres undefined) | -58%
49 | NS(=O)(=O)c1ccc(NC(=O)CSc2ccc3c(c2)CCC3)cc1 | -9.06%
50 | CCS(=O)(=O)N1CCc2c(COCc3ccncc3)cncc2C1 | -84.1%
51 | CC(C)NC(=O)N1CCC2(CC1)CC[C@@]1(C(=O)N(C)C)CN(C)C[C@@H]21 | -108%
52 | COCC1CN(C(=O)c2cccs2)Cc2nccn2C1 (centres undefined) | -104%
53 | Cc1nccc([C@@H]2C[C@@H]3CCN(Cc4c(C)noc4C)C[C@H]3O2)n1 | -76.9%
54 | O=C(N1CCOCC1)N1CCC2(CC1)CN(c1ccccn1)CCO2 | -78.2%
